In ChEMBL document CHEMBL3244313, “Synthesis of some carbon-3 substituted 1,4-benzodiazepin-2-ones and their central nervous system effects” (J Med Chem, 1979):
The source made the active and inactive calls. The rule behind the calls is not given here.

Legend:
[1] = system: Mus musculus; experiment: Potency index, ratio of chlordiazepoxide ED50 to compound ED50 for behavioral activity in po dosed albino Swiss-Webster mouse by fighting test; assay type: functional
[2] = Toxicity in po dosed albino Swiss-Webster mouse; assay type: organism-based; conditions: in vivo
[3] = system: Mus musculus; experiment: Muscle relaxing activity in po dosed albino Swiss-Webster mouse; assay type: functional, organism-based
Method in brief: (§1)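 Oral dosing in male and female albino Swiss-Webster mice weighing 25–30 g, six mice per group. ED50 determined with 95% confidence limits.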

[4] = system: Mus musculus; experiment: Anticonvulsant activity in po dosed albino Swiss-Webster mouse assessed as reduction of maximum electro shock-induced seizure; assay type: functional, organism-based; method in brief: as §1
[5] = system: Mus musculus; experiment: Potency index, ratio of chlordiazepoxide ED50 to compound ED50 for hypnotic activity in po dosed albino Swiss-Webster mouse; assay type: functional
[6] = 1-Octanol-aqueous phosphate buffer partition coefficient, log P of the compound at pH 7.35; assay type: physicochemical
Method in brief: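 Concentrations in each phase (C_oct, C_w) measured by UV spectrophotometry. P_oct = C_oct/C_w, reported as log P_oct.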

[7] = system: Mus musculus; experiment: Anticonvulsant activity in po dosed albino Swiss-Webster mouse assessed as reduction of pentylenetetrazole-induced seizure; assay type: functional, organism-based; method in brief: as §1
[8] = system: Mus musculus; experiment: Anticonvulsant activity in po dosed albino Swiss-Webster mouse assessed as reduction of minimum electro shock-induced seizure; assay type: functional, organism-based; method in brief: as §1
[9] = system: Mus musculus; experiment: Potency index, ratio of chlordiazepoxide ED50 to compound ED50 for muscle relaxing activity in po dosed albino Swiss-Webster mouse; assay type: functional
[10] = system: Mus musculus; experiment: Potency index, ratio of chlordiazepoxide ED50 to compound ED50 for anticonvulsant activity in po dosed albino Swiss-Webster mouse assessed as reduction of maximum electro shock-induced seizure; assay type: functional
[11] = system: Mus musculus; experiment: Potency index, ratio of chlordiazepoxide ED50 to compound ED50 for anticonvulsant activity in po dosed albino Swiss-Webster mouse assessed as reduction of pentylenetetrazole-induced seizure; assay type: functional
[12] = system: Mus musculus; experiment: Potency index, ratio of chlordiazepoxide ED50 to compound ED50 for anticonvulsant activity in po dosed albino Swiss-Webster mouse assessed as reduction of minimum electro shock-induced seizure; assay type: functional

| Compound | Ratio ED50 [1] | LD50 [2] | Activity [3] | Activity [4] | Ratio ED50 [5] | logD [6] | Activity [7] | Activity [8] | Ratio ED50 [9] | Ratio ED50 [10] | Ratio ED50 [11] | Ratio ED50 [12] |
| --- | --- | --- | --- | --- | --- | --- | --- | --- | --- | --- | --- | --- |
| CN1C(=O)C(OCC2COC(C)(C)O2)N=C(c2ccccc2)c2cc(Cl)ccc21 (centres undefined) | 1.9 | 9160 µmol/kg | inactive | inactive | 2.3 | 2.37 | inactive | inactive | – | – | – | – |
| O=C1Nc2ccc(Cl)cc2C(c2ccccc2Cl)=NC1OCCO (centres undefined) | 17.8 | 9360 µmol/kg | – | – | 0.65 | 2.04 | – | – | 1.86 | 1.2 | 33.6 | 2.8 |
| O=C1Nc2ccc(Cl)cc2C(c2ccccc2)=NC1OCC(O)CO (centres undefined) | 1.4 | 16600 µmol/kg | – | – | 0.51 | 1.71 | – | – | 0.7 | 2.3 | 12.5 | 0.52 |
| CN1C(=O)C(OC(=O)C(Cl)(Cl)Cl)N=C(c2ccccc2)c2cc(Cl)ccc21 (centres undefined) | 1.3 | 5600 µmol/kg | – | – | 0.9 | – | – | – | 1.93 | 5.2 | 15.3 | 1.62 |
| CNC1=Nc2ccc(Cl)cc2C(c2ccccc2)=[N+]([O-])C1 [CHLORDIAZEPOXIDE] | – | – | – | – | – | 2.5 | – | – | – | – | – | – |
| CN1C(=O)C(OCC(O)CO)N=C(c2ccccc2)c2cc(Cl)ccc21 (centres undefined) | 1 | 16000 µmol/kg | – | – | 0.42 | 1.74 | – | inactive | 0.8 | 0.38 | 10.3 | – |
| CN1CCN=C(c2ccccc2)c2cc(Cl)ccc21 [MEDAZEPAM] | 1 | 5240 µmol/kg | – | – | 0.3 | 4.05 | – | – | 1.3 | 0.81 | 6.2 | 0.32 |
| CC(=O)OC[C@H]1O[C@H](OCCOC2N=C(c3ccccc3)c3cc(Cl)ccc3NC2=O)[C@H](OC(C)=O)[C@@H](OC(C)=O)[C@@H]1OC(C)=O (mixture of isomers) | 1.78 | 17300 µmol/kg | – | – | 0.9 | – | – | – | 0.68 | 3.6 | 13.4 | 0.98 |
| CN1C(=O)C(OCCO)N=C(c2ccccc2)c2cc(Cl)ccc21 (centres undefined) | 1.5 | 17400 µmol/kg | – | – | 0.4 | 1.98 | – | – | 1.1 | 0.8 | 12.5 | 8.3 |
| O=C1Nc2ccc(Cl)cc2C(c2ccccc2Cl)=NC1OCC(O)CO (centres undefined) | 15.3 | 7820 µmol/kg | – | – | 0.58 | 1.96 | – | – | 1.25 | 4.68 | 36.8 | 0.86 |
| CC1(C)OCC(COC2N=C(c3ccccc3)c3cc(Cl)ccc3NC2=O)O1 (centres undefined) | 1.7 | 9980 µmol/kg | inactive | inactive | 0.52 | 2.14 | inactive | inactive | – | – | – | – |
| CC(=O)OC[C@H]1O[C@@H](OCCOC2N=C(c3ccccc3)c3cc(Cl)ccc3NC2=O)[C@H](OC(C)=O)[C@@H](OC(C)=O)[C@@H]1OC(C)=O (mixture of isomers) | 1.83 | 17200 µmol/kg | – | – | 0.76 | – | – | – | 0.75 | 3.4 | 13.8 | 1.02 |
| O=C1Nc2ccc(Cl)cc2C(c2ccccc2)=NC1OCCO (centres undefined) | 1.7 | 18100 µmol/kg | – | – | 0.35 | 1.99 | – | – | 1.3 | 0.58 | 10.3 | 0.4 |
| CC1(C)OCC(COC2N=C(c3ccccc3Cl)c3cc(Cl)ccc3NC2=O)O1 (centres undefined) | 2.3 | 7590 µmol/kg | inactive | inactive | 2 | 2.48 | inactive | inactive | – | – | – | – |
| O=C1Nc2ccc(Cl)cc2C(c2ccccc2)=NC1OC(=O)C(Cl)(Cl)Cl (centres undefined) | 1.92 | 6850 µmol/kg | – | – | 0.73 | – | – | – | 1.6 | 5.7 | 16.5 | 1.32 |
